Source: ChEMBL document CHEMBL1121738, “Mesoionic purinone analogues as inhibitors of cyclic-AMP phosphodiesterase: a comparison of several ring systems” (J Med Chem, 1981)

How the values were obtained:
[1] = Inhibitory activity against phosphodiesterase using 1 uM cyclic-AMP as substrate in bovine heart; set-up: species or system Bos taurus; details: read-out: I50
Outline: (§1)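 Commercial bovine heart phosphodiesterase assayed by the Klee method with 1 μM cyclic-AMP substrate. Poorly soluble inhibitors were predissolved in 95% ethanol, giving 2.5% ethanol final. I50 was taken from a plot of V0/V against inhibitor concentration as the concentration where V0/V = 2. Five concentrations spanning 25–75% inhibition were used, and each I50 was repeated at least three times; ± standard error.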

Bos taurus [2] = species on record: Bos taurus; assay: Relative potency of compound to that of theophylline against phosphodiesterase from bovine heart
Outline: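 Klee-method assay of commercial bovine heart phosphodiesterase with 1 μM cyclic-AMP; some inhibitors were dissolved in 95% ethanol (2.5% final). I50 came from V0/V versus concentration plots (V0/V = 2), using five concentrations and at least three repeats. Each value is expressed relative to the I50 of a theophylline control (= 1.0) run with or without ethanol to match.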

[3] = Inhibition of bovine heart phosphodiesterase using 1 uM cyclic-AMP (Insoluble); set-up: species or system Bos taurus; outline: as §1
[4] = Inhibition of bovine heart phosphodiesterase using 1 uM cyclic-AMP with ethanol; set-up: species or system Bos taurus; details: read-out: I50
Outline: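 Commercial bovine heart PDE, assayed by the Klee method with 1 μM cyclic-AMP substrate. Inhibitors were dissolved in 95% ethanol and diluted with buffer to 2.5% ethanol final. V0/V was plotted against inhibitor concentration, and I50 was taken where V0/V = 2. Five inhibitor concentrations spanning 25-75% inhibition were used, each I50 was run at least three times, and values are expressed relative to an ethanol-containing theophylline control (= 1.0) ± standard error.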

Bos taurus [5] = species on record: Bos taurus; assay: Inhibition of bovine heart phosphodiesterase at 3000 uM using 1 uM cyclic-AMP
Outline: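 Commercial bovine heart cyclic-AMP phosphodiesterase assayed by the Klee method with 1 μM cyclic-AMP substrate. Poorly soluble compounds were dissolved in 95% ethanol (2.5% final) before dilution with buffer. Activity is read as percent inhibition at a single inhibitor concentration.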

Bos taurus [6] = species on record: Bos taurus; assay: Inhibition of bovine heart phosphodiesterase at 1000 uM using 1 uM cyclic-AMP
Outline: (§2)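 Percent inhibition of commercial bovine heart phosphodiesterase at the single stated inhibitor concentration, measured by the Klee method with 1 μM cyclic-AMP substrate. Some compounds were dissolved in 95% ethanol, giving 2.5% final ethanol, before dilution with buffer.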

Bos taurus [7] = species on record: Bos taurus; assay: Inhibition of bovine heart phosphodiesterase using 1 uM cyclic-AMP; outline: as §1
Bos taurus [8] = species on record: Bos taurus; assay: Inhibition of bovine heart phosphodiesterase at 2000 uM using 1 uM cyclic-AMP; outline: as §2
Bos taurus [9] = species on record: Bos taurus; assay: Inhibition of bovine heart phosphodiesterase at 1500 uM using 1 uM cyclic-AMP; outline: as §2

| SMILES | IC50 [1] [µM] | Relative potency (Bos taurus [2]) | other results |
| --- | --- | --- | --- |
| CC1C(=O)N2C=CSC2=[N+](CC2CC2)C1=O (centres undefined) | 319 | 0.9 |  |
| CCC1C(=O)N=C2SC=CN2C1=O (centres undefined) |  |  | I50 [3]: Insoluble |
| CCC1C(=O)N2C=CSC2=[N+](Cc2ccc3c(c2)OCO3)C1=O (centres undefined) | 261 | 1.6 |  |
| CCCC1C(=O)N2N=CN(C)C2=[N+](C)C1=O (centres undefined) | 1710 | 0.2 |  |
| CCC1C(=O)N2CCSC2=[N+](CC2CC2)C1=O (centres undefined) | 1390 | 0.2 |  |
| Cn1c(=O)c2nc[nH]c2n(C)c1=O [THEOPHYLLINE] | 286 |  | IC50 [4]: 412 µM |
| CCC1C(=O)N2C=CN(C)C2=[N+](CC)C1=O (centres undefined) |  |  | inhibition (Bos taurus [5]): < 30% |
| O=C1CC(=O)[N+](CC2CC2)=C2SC=CN12 | 495 | 0.6 |  |
| CC[N+]1=C2N(C)C=CN2C(=O)C(C)C1=O (centres undefined) |  |  | inhibition (Bos taurus [5]): < 30% |
| CC1C(=O)N2N=CSC2=[N+](Cc2ccccc2)C1=O (centres undefined) | 191 | 2.2 |  |
| CCC1C(=O)N2C=CC=CC2=[N+](CC2CCCCC2)C1=O (centres undefined) | 210 | 2 |  |
| CCC1C(=O)N2C=CC=NC2=[N+](C)C1=O (centres undefined) | 1670 | 0.2 |  |
| CCC1C(=O)N2C=CSC2=[N+](Cc2cc(OC)cc(OC)c2)C1=O (centres undefined) | 323 | 1.3 |  |
| CCC1C(=O)N(C)C2SC=CN2C1=O (centres undefined) |  |  | inhibition (Bos taurus [6]): < 40% |
| C[N+]1=C2SC=CN2C(=O)CC1=O |  |  | inhibition (Bos taurus [6]): < 40% |
| CCC1C(=O)N2C=CSC2=[N+](Cc2ccccc2Cl)C1=O (centres undefined) | 305 | 1.4 |  |
| CC[N+]1=C2SC=NN2C(=O)CC1=O | 774 | 0.5 |  |
| CCC1C(=O)N2CCSC2=[N+](CC)C1=O (centres undefined) |  |  | inhibition (Bos taurus [7]): 38% |
| CC1C(=O)N2C=CSC2=[N+](c2ccccc2)C1=O (centres undefined) |  |  | inhibition (Bos taurus [6]): < 40% |
| CCC1C(=O)N2C=CSC2=[N+](Cc2cccc(Cl)c2)C1=O (centres undefined) | 208 | 2 |  |
| CC1C(=O)N2CCSC2=[N+](CC2CC2)C1=O (centres undefined) | 1260 | 0.2 |  |
| CN1C=NN2C(=O)CC(=O)[N+](C)=C12 |  |  | inhibition (Bos taurus [8]): < 30% |
| CCC1C(=O)N(CC)c2scc[n+]2C1=O (centres undefined) | 858 | 0.3 |  |
| CCC1C(=O)N2C=CSC2=[N+](Cc2ccc(-c3ccccc3)cc2)C1=O (centres undefined) | 13 | 31.7 |  |

| SMILES | IC50 [1] [µM] | Relative potency (Bos taurus [2]) | other results |
| --- | --- | --- | --- |
| CCC1C(=O)N=C2N=CC=CN2C1=O (centres undefined) |  |  | inhibition (Bos taurus [8]): 22% |
| CC1C(=O)N2N=CN(C)C2=[N+](C)C1=O (centres undefined) |  |  | inhibition (Bos taurus [8]): < 30% |
| CC1C(=O)N(C)C2SC=CN2C1=O (centres undefined) |  |  | inhibition (Bos taurus [6]): < 40% |
| CC[N+]1=C2SC=CN2C(=O)CC1=O | 988 | 0.3 |  |
| CCC1C(=O)N2C=CSC2=[N+](c2ccccc2)C1=O (centres undefined) |  |  | inhibition (Bos taurus [6]): < 40% |
| CCC1C(=O)N2C=CSC2=[N+](CC(C)C)C1=O (centres undefined) | 498 | 0.6 |  |
| O=C1CC(=O)[N+](c2ccccc2)=C2SC=CN12 |  |  | inhibition (Bos taurus [6]): < 40% |
| C[N+]1=C2SC=NN2C(=O)CC1=O | 1100 | 0.4 |  |
| O=C1CC(=O)[N+](CC2CC2)=C2SCCN12 | 2050 | 0.1 |  |
| CC[N+]1=C2SC=NN2C(=O)C(Cc2ccccc2)C1=O (centres undefined) | 52 | 7.9 |  |
| CC[N+]1=C2SC=CN2C(=O)C(C)C1=O (centres undefined) | 951 | 0.3 |  |
| COc1ccc(C[N+]2=C3SC=CN3C(=O)C(C)C2=O)cc1 (centres undefined) | 532 | 0.7 |  |
| CC[N+]1=C2SC=NN2C(=O)C(C)C1=O (centres undefined) | 1160 | 0.4 |  |
| CCC1C(=O)N2C=CSC2=[N+](Cc2ccccc2)C1=O (centres undefined) | 430 | 0.9 |  |
| O=C1CC(=O)[n+]2ccsc2N1Cc1cccc(Cl)c1 | 308 | 1.3 |  |
| CCC1C(=O)N2N=CSC2=[N+](CC)C1=O (centres undefined) | 555 | 0.7 |  |
| CCC1C(=O)N2C=CSC2=[N+](Cc2ccc(Cl)cc2)C1=O (centres undefined) | 191 | 2.2 |  |
| CCC1C(=O)N2CCSC2=[N+](CC(C)C)C1=O (centres undefined) |  |  | inhibition (Bos taurus [9]): 39% |
| CC[N+]1=C2SC=CN2C(=O)C(Cc2ccccc2)C1=O (centres undefined) | 168 | 2.5 |  |
| CCC1C(=O)N2C=Cc3ccccc3C2=[N+](CC)C1=O (centres undefined) | 127 | 3.2 |  |
| CCC1C(=O)N=C2SC=NN2C1=O (centres undefined) |  |  | I50 [3]: Insoluble |
| Cn1c(=O)c2[nH]cnc2n(C)c1=O |  | 1 |  |
| CCC1C(=O)N2N=CN(C)C2=[N+](C)C1=O (centres undefined) |  |  | inhibition (Bos taurus [8]): < 30% |
| CCC1C(=O)N2C=CSC2=[N+](CC2CC2)C1=O (centres undefined) | 396 | 0.7 |  |
